Screening results as filed in PubChem BioAssay.
Hits are enriched below; roughly 2.9% of the tested compounds scored in any of these assays.
SENP1 FRET inh: SENP1 (human) catalytic domain inhibition; Q9P0U3; recombinant SENP1 catalytic domain, CyPet-SUMO1-YPet FRET cleavage; inhibition, % at 10 µM; 360,000 tested, 0.21% active;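 active = inhibition at least 30% at 10 µM, raw YFP signal under a set limit, fluorescence ratio 0.5 to 1.5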;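 also: 0% = enzyme with DMSO and 100% = no enzyme wells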
Target sequence (Q9P0U3 419-644 limits assumed): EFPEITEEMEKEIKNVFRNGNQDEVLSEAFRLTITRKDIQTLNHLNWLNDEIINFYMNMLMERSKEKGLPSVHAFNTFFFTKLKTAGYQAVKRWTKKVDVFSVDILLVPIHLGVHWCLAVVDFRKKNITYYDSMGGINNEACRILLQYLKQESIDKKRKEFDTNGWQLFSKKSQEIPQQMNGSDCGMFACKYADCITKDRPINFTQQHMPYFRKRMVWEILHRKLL
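Test system: human SENP1 catalytic domain; medium: Tris pH 8 buffer plus EDTA, NaCl, BME, BSA, NP40, catalase; incubation: 50 min reaction at room temperature; technique: FRET, CFP and YFP emission; controls: no-enzyme low control and enzyme-plus-DMSO high control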
SENP6 block: SENP6 protease inhibition. Q9GZR1. inhibition, % at 10 µM. 330,000 tested, 1.8% active. AID 2599. Recombinant SENP6 catalytic domain, aminoluciferin luminescence;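 active = inhibition above about 50% at the single tested dose, limit read from the data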;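 also: plate controls were DMSO wells with enzyme for no effect and DMSO wells lacking enzyme for full effect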
SENP8 block-1: inhibitors of human SENP8 protease | Q96LD8 | recombinant SENP8, Nedd8 substrate fluorescence | inhibition, % at 20 µM | 360,000 tested, 0.64% active | AID 602440; in the data active = inhibition mostly above about 40%, no sharp cut-off; inactive = mostly below about 27%
Target sequence (Q96LD8 whole entry, looked up): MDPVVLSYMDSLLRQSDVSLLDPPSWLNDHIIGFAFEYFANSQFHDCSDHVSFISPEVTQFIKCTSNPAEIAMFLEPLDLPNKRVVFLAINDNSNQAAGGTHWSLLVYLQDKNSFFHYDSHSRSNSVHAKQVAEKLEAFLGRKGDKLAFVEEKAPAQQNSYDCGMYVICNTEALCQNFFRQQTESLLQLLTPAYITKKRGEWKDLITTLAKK
Apaf1 inhib: inhibitors of human Apaf-1 apoptosome | 330,000 tested, 0.71% active | inhibition, % at 20 µM | reconstituted apoptosome caspase-3 activity, DEVD-Rh110 fluorescence | O14727; active = inhibition of at least 40% at 20 µM;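 also: plate controls were DMSO wells for no effect and DEVD-CHO caspase inhibitor wells for full effect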
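System: reconstituted apoptosome with Apaf-1, cytochrome c, caspase-9, procaspase-3, dATP; Signal: Rh110 fluorescence intensity; Schedule: 30 min compound preincubation, 50 min activation, room temperature; Reagent: cytochrome c trigger plus (Z-DEVD)2-Rh110 caspase-3 substrate.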
SENP8 block-2: inhibitors of human SENP8 protease. Q96LD8. purified SENP8, Z-RLRGG-aminoluciferin cleavage, luminescence. inhibition, % at 10 µM. 330,000 tested, 1.2% active; in the data active = inhibition above about 50%
SENP7 block: SENP7 protease inhibition; inhibition, % at 5 µM; 330,000 tested, 1.5% active; recombinant SENP7, Z-RLRGG-aminoluciferin luminescence, 40 min;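 active = inhibition above about 50% at the single test dose, limit read from the data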;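 also: plate controls were DMSO with enzyme for no effect and no enzyme buffer wells for full effect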
SENP8 inh conf: confirmation of human SENP8 protease inhibitors; shares compounds with SENP8 block-1; purified SENP8, Nedd8-AMC/pro-Nedd8 cleavage fluorescence, 30 min; inhibition, % at 25 µM; 1,400 tested, 15% active; AID 624319; in the data active = inhibition mostly above about 39%, no sharp cut-off; inactive = mostly below about 34%
* = called active by the depositor; i = inactive; x = no result shown.

SMILES | SENP1 FRET inh | SENP6 block | SENP8 block-1 | Apaf1 inhib | SENP8 block-2 | SENP7 block | SENP8 inh conf
O=C(NCc1ccco1)c1ccc2nc([C@@H]3O[C@H](CO)[C@H](O)[C@H](O)[C@H]3O)[nH]c2c1 | 1 | x | 25 | x | x | x | x
COc1cc(NCCCCCCN)c2ncccc2c1OC | 11 | x | 72* | x | x | x | 96*
CO/N=C/c1ccc(Sc2ccc(C)cc2)c([N+](=O)[O-])c1 | 1 | -6 | 32 | 11 | -4 | 2 | x
CN(C(=O)C1CCCCC1)C1(C)CCS(=O)(=O)C1 (stereo unspecified) | -1 | -10 | 5 | 1 | 1 | -9 | x
COc1ccc2cc(C#N)c(SCC(=O)N3CCCC3)nc2c1 | -27 | -13 | -255 | -6 | 3 | -3 | x
COc1ccc(Nc2c(CCc3ccccc3)nc3nc(C)cc(C)n23)cc1 | 9 | x | 11 | x | x | x | x
CC(=O)Nc1ccc(Nc2ncc([N+](=O)[O-])c(Nc3ccc(NC(C)=O)cc3)n2)cc1 | 7 | -5 | 44* | -21 | -4 | -4 | 8
O=C(CNC(=O)c1ccccc1)Nc1ccsc1C(=O)O | 2 | -7 | 2 | 1 | 0 | 2 | x
CCOc1ccc(CCNC(=O)COC(=O)C2=NNC(=O)CC2)cc1OCC | -1 | 4 | 2 | 7 | -3 | 11 | x
Cn1c(CC(O)c2nc3ccccc3n2C)nc2ccccc21 (stereo unspecified) | -9 | x | -326 | x | x | x | x
CCOc1ccc(OCCSc2nc3ccccc3o2)cc1 | 3 | -8 | 47* | 9 | 3 | 1 | 1
CC(=O)N1CCN(C(=O)CCC(=O)O)CC1 | 4 | -24 | 54* | -14 | -1 | 11 | 23
CCCCNC(=O)c1nc(-c2cccnc2)oc1-c1ccc(OC(F)(F)F)cc1 | -1 | x | -420 | x | x | x | x
COCCNC(=O)C1(C)CCCN(C(=O)c2cc(C)on2)C1 (stereo unspecified) | -1 | x | 8 | x | x | x | x
CSCC[C@H](NC(=O)N1C[C@H]2C[C@@H](C1)c1cccc(=O)n1C2)C(=O)Nc1ccc(NC(C)=O)cc1 | 2 | -4 | 46* | 1 | -6 | 1 | 9
CN1CCC[C@H]1CCNC(=O)c1c(-c2ccsc2)sc2ccccc12 | -3 | -7 | -2 | 7 | 0 | -6 | x
CCc1ccc2c(c1)c1nnc(NN)nc1n2CC | 4 | 7 | 72* | -4 | 6 | 0 | 11
CCOc1ccc(OCCCCN2CCCC2)cc1 | 2 | -12 | 42* | 3 | 3 | 4 | 11
CCc1cccc2c1Sc1ccccc1CC2N1CCNCC1 (stereo unspecified) | 3 | -36 | 44* | 13 | -11 | 12 | 14
Cc1ccc(N(Cc2ccccc2)C(=O)c2cccc(S(=O)(=O)N3CC(C)OC(C)C3)c2)cc1 (stereo unspecified) | -2 | -11 | 10 | 30 | -8 | 7 | x
CCOc1ccc(CCNC(=O)C(C)n2nc(C)n3c(cc4occc43)c2=O)cc1OCC (stereo unspecified) | -1 | -21 | 42* | 8 | -13 | -3 | 13
COc1ccc(-c2cc(=O)[nH][nH]2)cc1 | 2 | 17 | 42* | 17 | 2 | 10 | 28
CC(=O)NC(c1ccccc1)c1nc(-c2csc3ccccc23)cs1 (stereo unspecified) | -2 | x | 10 | x | x | x | x
CCN(CC)C(=O)CSc1n[nH]c(=S)n1N | 3 | 3 | 44* | 3 | 3 | 8 | 15
O=C1CN(C(=O)NCC(=O)N[C@@H](Cc2ccccc2)C(=O)O)c2ccccc2N1 | -1 | -14 | 46* | -4 | 2 | -3 | 20
O=C(NCC1CCCO1)c1coc2nc3ccccc3nc12 (stereo unspecified) | -55 | 7 | -495 | 5 | 10 | 8 | x
CCCC(NC(=O)C(C)N1CCN(S(=O)(=O)c2ccccc2)CC1)c1ccccc1 (stereo unspecified) | 2 | -5 | 5 | -6 | 5 | 2 | x
